The results in this text go back to ChEMBL document CHEMBL4196085, “Structure-guided design of potent and permeable inhibitors of MERS coronavirus 3CL protease that utilize a piperidine moiety as a novel design element” (Eur J Med Chem, 2018).

Data set [1] concerns the target Replicase polyprotein 1ab (Severe acute respiratory syndrome-related coronavirus, UniProt P0C6X7). Put plainly: Inhibition of SARS coronavirus 3CL protease using Dabcyl-KTSAVLQ/SGFRKME-Edans as substrate incubated for 30 mins followed by substrate addition measured after 1 hr by FRET assay. The method in brief: (§1)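 Purified recombinant 3CLpro of FIPV, MERS-CoV or SARS-CoV was preincubated 30 min at 37 °C with serial compound dilutions or DMSO. Buffer: 20 mM HEPES pH 8, 200 mM NaCl, 0.4 mM EDTA, 60% glycerol, 6 mM DTT. Substrate was then added and fluorescence read 1 h later (ex 360/em 460 nm), minus no-protease background. IC50 came from variable-slope fits, at least two determinations.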

Data set [2] concerns the target Replicase polyprotein 1ab (Feline coronavirus (strain FIPV WSU-79/1146) (FCoV), UniProt Q98VG9). Put plainly: Inhibition of Feline infectious peritonitis virus 3CL protease using Dabcyl-KTSAVLQ/SGFRKME-Edans as substrate incubated for 30 mins followed by substrate addition measured after 1 hr by FRET assay. The method in brief: as §1
Data set [3] addresses Replicase polyprotein 1ab (Middle East respiratory syndrome-related coronavirus (isolate UnitedKingdom/H123990006/2012) (Betacoronavirus England 1) (Humancoronavirus EMC), UniProt K9N7C7). Put plainly: Inhibition of Middle East respiratory syndrome-related coronavirus 3CL protease using Dabcyl-KTSAVLQ/SGFRKME-Edans as substrate incubated for 30 mins followed by substrate addition measured after 1 hr by FRET assay. In outline:
as §1

Data set [4] can be described thus: Cytotoxicity against African green monkey Vero81 cells assessed as reduction in cell viability after 72 hrs by CytoTox 96 nonradioactive cytotoxicity assay. Type of data set: cell-based. Conditions: chlorocebus sabaeus. In outline: (§2)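 Confluent Vero81, CRFK or CCL9.1 cells were exposed to compound at 1–100 μM for 72 h. Cytotoxicity was read with the CytoTox 96 nonradioactive kit. CC50 was taken as the dose giving 50% cell death, averaged over at least two determinations.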

Data set [5] deals with Middle East respiratory syndrome-related coronavirus. Put plainly: Antiviral activity against Middle East respiratory syndrome-related coronavirus infected in African green monkey Vero81 cells assessed as reduction in viral titer after 48 hrs. Type of data set: functional, organism-based.
The nature of data set [6]: Selectivity index, ratio of CC50 for African green monkey Vero81 cells to IC50 for Middle East respiratory syndrome-related coronavirus. The format is toxicity. Conditions: read-out: Ratio CC50/IC50.
Data set [7] in a line: Cytotoxicity against cat CRFK cells assessed as reduction in cell viability after 72 hrs by CytoTox 96 nonradioactive cytotoxicity assay. The format is cell-based, Felis catus. In outline: as §2
Data set [8] deals with Feline infectious peritonitis virus. Put plainly: Antiviral activity against Feline infectious peritonitis virus infected in […] cells assessed as reduction in viral titer after 48 hrs. The format is functional, organism-based. Conditions: Alphacoronavirus 1, 48 h.
Data set [9] is described as follows: Cytotoxicity against mouse CCL-9.1 assessed as reduction in cell viability after 72 hrs by CytoTox 96 nonradioactive cytotoxicity assay. The note with it: CCL-9.1 cells. In outline: as §2

Structures are written as SMILES. Bounds are passed on as bounds.

Usually IC50 stands for the point on the concentration scale where inhibition reaches its midpoint. As usually defined, the CC50 is the concentration that lowers cell viability or growth by half. The EC50 is the concentration giving half of the maximal effect.

Sequence of Replicase polyprotein 1ab (Feline coronavirus (strain FIPV WSU-79/1146) (FCoV), UniProt Q98VG9) (Q98VG9 2904-3205 limits assumed): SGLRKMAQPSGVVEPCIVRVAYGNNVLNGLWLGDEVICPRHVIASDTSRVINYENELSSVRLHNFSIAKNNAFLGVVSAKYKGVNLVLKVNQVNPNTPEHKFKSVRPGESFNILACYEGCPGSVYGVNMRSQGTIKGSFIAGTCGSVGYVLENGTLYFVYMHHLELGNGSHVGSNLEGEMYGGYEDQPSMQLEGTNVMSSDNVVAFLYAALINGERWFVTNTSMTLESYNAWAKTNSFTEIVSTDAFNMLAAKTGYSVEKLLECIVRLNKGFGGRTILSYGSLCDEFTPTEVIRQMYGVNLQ
Sequence of Replicase polyprotein 1ab (Middle East respiratory syndrome-related coronavirus (isolate UnitedKingdom/H123990006/2012) (Betacoronavirus England 1) (Humancoronavirus EMC), UniProt K9N7C7) (K9N7C7 3248-3553 limits assumed): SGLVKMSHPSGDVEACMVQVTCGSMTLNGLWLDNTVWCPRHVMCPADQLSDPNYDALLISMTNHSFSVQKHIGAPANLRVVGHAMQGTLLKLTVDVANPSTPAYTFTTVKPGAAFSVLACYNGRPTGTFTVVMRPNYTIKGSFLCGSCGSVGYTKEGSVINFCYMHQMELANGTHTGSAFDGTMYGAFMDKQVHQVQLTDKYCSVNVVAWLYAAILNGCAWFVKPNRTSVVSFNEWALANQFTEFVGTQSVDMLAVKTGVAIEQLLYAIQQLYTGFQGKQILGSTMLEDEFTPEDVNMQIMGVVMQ

Consider `CCC1(OC(=O)N[C@@H](CC(C)C)C(=O)N[C@@H](C[C@@H]2CCNC2=O)C(O)S(=O)(=O)O)CCN(C(=O)OC(C)(C)C)CC1` (some centres not stated), for which the IC50 was found to be 4.1 µM in data set [1], 6.7 µM in data set [2] and 7.5 µM in data set [3].

On to `CC(C)C[C@H](NC(=O)OC1(Cc2ccccc2)CCN(C(=O)OC(C)(C)C)CC1)C(=O)N[C@H](C=O)C[C@@H]1CCNC1=O`, for which the values for the 50% inhibitory concentration (IC50) in [1], in data set [2] and in data set [3] were 5.2 µM, 1.6 µM and 0.8 µM, respectively.

`CC(C)C[C@H](NC(=O)OC1CCN(C(=O)OC(C)(C)C)CC1)C(=O)N[C@H](C=O)C[C@@H]1CCNC1=O`: the half-maximal inhibitory concentration (IC50) in [1] came out at 2.1 µM; in [2], 0.8 µM; in [3], 0.6 µM.

On to `CC(C)C[C@H](NC(=O)OC1CCN(C(=O)OC(C)(C)C)CC1)C(=O)N[C@@H](C[C@@H]1CCNC1=O)C(O)S(=O)(=O)O` (some centres not stated), for which the CC50 at 72 h in [4], in data set [7] and in data set [9] was more than 100 µM in each case. In addition, the concentration giving a half-maximal response (EC50) in [5] was 0.5 µM; in data set [8], 1.5 µM. In data set [6], the selectivity ratio is more than 250. The figures for the IC50 in data set [1], in [2] and in [3] were 5.1 µM, 2.4 µM and 0.4 µM, respectively.

On to `CCOC(=O)N1CCC(OC(=O)N[C@@H](CC(C)C)C(=O)N[C@H](C=O)C[C@@H]2CCNC2=O)CC1`, for which the half-maximal inhibitory concentration (IC50) in [1] worked out at 3.2 µM; in data set [2], 1.3 µM; in data set [3], 0.6 µM.

With `CC(C)C[C@H](NC(=O)OC1(Cc2ccccc2)CCN(S(C)(=O)=O)CC1)C(=O)N[C@H](C=O)C[C@@H]1CCNC1=O`, the concentration for half-maximal inhibition (IC50) in [1] stood at 3.9 µM; in [2], 0.8 µM; in data set [3] it was 0.7 µM.

Consider `CCOC(=O)N1CCC(OC(=O)N[C@@H](CC(C)C)C(=O)N[C@@H](C[C@@H]2CCNC2=O)C(O)S(=O)(=O)O)CC1` (some centres not stated), for which the 50% inhibitory concentration (IC50) in [1] came out at 8.8 µM; in data set [2], 1.1 µM; in [3], 0.5 µM.

As for `CC(C)C[C@H](NC(=O)OC1CCN(S(C)(=O)=O)CC1)C(=O)N[C@@H](C[C@@H]1CCNC1=O)C(O)S(=O)(=O)O` (some centres not stated), the values for the half-inhibitory concentration (IC50) in [1], in [2] and in data set [3] were 42.1 µM, 2.3 µM and 0.6 µM, respectively.

For `CCC1(OC(=O)N[C@@H](CC(C)C)C(=O)N[C@H](C=O)C[C@@H]2CCNC2=O)CCN(C(=O)OC(C)(C)C)CC1`, the results for the IC50 in data set [1], in data set [2] and in data set [3] were 5.5 µM, 5.5 µM and 6.1 µM, respectively.

Regarding `CC(C)C[C@H](NC(=O)OC1CCN(S(C)(=O)=O)CC1)C(=O)N[C@H](C=O)C[C@@H]1CCNC1=O`, the IC50 worked out at 28.8 µM in [1], 3.5 µM in data set [2] and 0.7 µM in [3].

As for `CC(C)C[C@H](NC(=O)OC1(Cc2ccccc2)CCN(S(C)(=O)=O)CC1)C(=O)N[C@@H](C[C@@H]1CCNC1=O)C(O)S(=O)(=O)O` (some centres not stated), the IC50 came to 4.3 µM in data set [1], 1.1 µM in data set [2] and 0.9 µM in data set [3].

As to `CC(C)C[C@H](NC(=O)OC1(Cc2ccccc2)CCN(C(=O)OC(C)(C)C)CC1)C(=O)N[C@@H](C[C@@H]1CCNC1=O)C(O)S(=O)(=O)O` (some centres not stated), the cytotoxic concentration (CC50) at 72 h in data set [4], in data set [7] and in data set [9] was more than 100 µM in each case. The EC50 in data set [5] was found to be 0.8 µM; in data set [8] it was 0.1 µM. For the same molecule, the figures for the IC50 in data set [1], in data set [2] and in data set [3] were 6.3 µM, 2.1 µM and 0.7 µM, respectively.
